Screens as filed in PubChem.
Rows were chosen to be rich in hits. Some 2.8% of all compounds tested hit in one or more screens of this group.
T cruzi inh – inhibitors of intracellular T. cruzi growth, primary screen, luminescence, NIH3T3 host cells; T. cruzi beta-gal in NIH3T3, 90 h; inhibition, % (test concentration not listed); 300,000 compounds, 1.4% hits; AID 1885, 2009;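 active means mean inhibition across valid replicates above about 55%, limit read from the data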;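 further: signal also drops with host cell toxicity which is not excluded here; higher percent means less beta-gal luminescence so fewer parasites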
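Incubation – ≥90 h infection period, 3 h prior cell attachment · System – NIH/3T3 fibroblasts plus reporter T. cruzi · Doses – compound pinned at 50 nL/well, DMSO · Read-out basis – percent inhibition of parasite-derived β-gal signal · Signal – luminescent β-galactosidase signal after 60 min lysis · Also added – 5000 T. cruzi trypomastigotes/well · Medium – Low-serum DMEM with 2% FBS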
AI-2 QS modul – Vibrio harveyi AI-2 quorum sensing modulators, primary screen, JMH597 strain, luminescence/OD600 ratio; Vibrio harveyi JMH597 AI-2 luminescence/OD600 ratio, 9 h; active compounds read low; strain lacks LuxN and CqsS sensors; 0 = neutral-control median; activity change, % at 7.5 µM; 300,000 compounds, 0.4% hits; in the data active means activity change below about -75%, passing the limit was not always enough;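 further: luminescence divided by OD600 gain over 9 h not by final OD600 alone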
p-CIP stab down – p/CIP-EGFP fusion destabilizers, primary screen, fluorescence, F442A cells | Q05BA5 | 16 h | decrease of EGFP signal, % at 10 µM | 290,000 compounds, 0.01% hits | AID 1984, 2009;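 active means EGFP signal decrease of at least 30% at 10 µM or well 3 SD below plate mean, unless failing retest; inactive means the rest, including hits failing retest or dose response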
UBC13 polyUb – UBC13 polyubiquitin chain formation inhibitors, primary screen, biochemical, TR-FRET, uHTS; inhibition, % at 20 µM; 330,000 compounds, 0.47% hits; AID 485273, 2010; in the data active means inhibition above about 45%, passing the limit was not always enough
Target sequence (P61088 whole entry, looked up): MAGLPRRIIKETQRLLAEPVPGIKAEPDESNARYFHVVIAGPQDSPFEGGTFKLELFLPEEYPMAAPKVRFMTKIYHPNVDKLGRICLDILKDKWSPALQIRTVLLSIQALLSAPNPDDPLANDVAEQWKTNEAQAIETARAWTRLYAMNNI
PP1 counter – PP1-alpha phosphatase inhibitors, primary screen, counter-screen for PP5 inhibitor project, biochemical, fluorescence, OMFP substrate, single point; purified PP1alpha; inhibition, % at 6.7 µM; 320,000 compounds, 0.9% hits; AID 2235, 2010;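 active means inhibition above the mean inhibition of all tested compounds plus 3 SD, computed separately for each screening campaign, cut at about 15% in these data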
Target sequence (P62136 whole entry, looked up): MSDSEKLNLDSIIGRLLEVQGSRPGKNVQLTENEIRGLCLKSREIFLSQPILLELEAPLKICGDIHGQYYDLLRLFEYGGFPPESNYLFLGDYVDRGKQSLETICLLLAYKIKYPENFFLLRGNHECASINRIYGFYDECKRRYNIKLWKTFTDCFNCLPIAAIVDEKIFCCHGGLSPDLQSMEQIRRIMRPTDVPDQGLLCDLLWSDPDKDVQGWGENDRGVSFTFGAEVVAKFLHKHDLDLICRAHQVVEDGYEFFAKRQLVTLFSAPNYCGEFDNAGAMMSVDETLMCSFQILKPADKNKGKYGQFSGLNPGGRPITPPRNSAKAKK
Each line names hits and unclear results; the compound was inactive in the other large screens.

O=C1[C@@H]2Cc3c([nH]c4ccccc34)C(c3ccccc3)N2C(=O)CN1C1CCN(Cc2ccccc2)CC1 (stereo partly specified)	T cruzi inh inconclusive
CCOC(=O)/C(=N\Nc1ccccc1)c1csc(Nc2ccc(C)cc2)n1	T cruzi inh 60
Cc1c(C(=O)Nc2ccc(S(=O)(=O)N(C)C3CCN(C)CC3)cc2)oc2c(Cl)cccc12	T cruzi inh 58.8 (no result: p-CIP stab down)
NC(=O)c1ccc(-n2nnnc2Oc2ccccc2C(=O)N2CCOCC2)cc1	none
Cc1ccc2c(c1)S/C(=C/c1ccc[n+](C)c1)N2CCO	T cruzi inh 57
COc1ccc(-n2cc(-c3ccc(C)cc3)[n+]3c2SCC3)cc1	T cruzi inh 58.7
Cc1ccc(NC(=O)CSc2nc3[nH]ncc3c(=O)[nH]2)cc1Cl	none (no result: p-CIP stab down)
CC(C)(C)c1ccc(CN2C3=NCCCN3c3ccccc32)cc1	T cruzi inh 69
COC(=O)c1ccc(CNC(=O)CSC(C)C(=O)Nc2cc(C)on2)cc1 (stereo unspecified)	none (no result: T cruzi inh, AI-2 QS modul, p-CIP stab down)
COCCN(C(=O)CCC(=O)Nc1ccccn1)C(C(=O)NCCC(C)C)c1ccc(F)cc1 (stereo unspecified)	none
Cc1ccc(-c2nc3ccccc3[nH]2)cc1NC(=O)c1ccco1	none
C[C@@H](NC(=O)c1nc[nH]c1C(=O)N[C@@H](Cc1ccccc1)C(=O)OCc1ccccc1)c1ccccc1	none
COc1cc(C=O)ccc1Oc1ccc(S(=O)(=O)N2CCOCC2)cc1[N+](=O)[O-]	none (no result: T cruzi inh, AI-2 QS modul, p-CIP stab down, PP1 counter)
Cc1nc2ccccc2n1CC(=O)NN	none
CCN(CC)CCNc1ncnc2c1sc1nc(N3CCCC3)c3c(c12)CC(C)(C)OC3	T cruzi inh 60.8
COc1ccc(NC(=O)c2cnc(SCC(=O)NCCc3ccccc3)n(C)c2=O)cc1	none (no result: p-CIP stab down)
CCN1/C(=C/c2cccc[n+]2C)Sc2ccc(OC)cc21	T cruzi inh 70
N=c1c2c(-c3ccccc3)c(-c3ccccc3)n(Cc3ccco3)c2ncn1CCCN1CCOCC1	T cruzi inh 92
CC(C)CCNC(=O)C1CCC(CNS(=O)(=O)c2cccc3nsnc23)CC1 (stereo unspecified)	T cruzi inh 56
N#Cc1c(C(F)(F)F)cc(-c2ccco2)nc1SCc1ccncc1	T cruzi inh 62
O=C(C(=O)N1CCN(c2cccc(Cl)c2)CC1)c1cn(CC(=O)N2CCOCC2)c2ccccc12	none
Nc1ncn([C@@H]2O[C@H](CO)[C@@H](O)[C@H]2O)c(=O)n1	AI-2 QS modul -87 (no result: p-CIP stab down)
CC1CCCN(C(=O)C(=O)c2cn(CC(=O)N3CCCCCC3)c3ccccc23)C1 (stereo unspecified)	T cruzi inh 62
COc1cccc(CC(=O)N(CCC2=CCCCC2)c2c(N)n(Cc3ccccc3)c(=O)[nH]c2=O)c1	none (no result: p-CIP stab down)
Cc1ccc(C)c(S(=O)(=O)N2CCN(C(=O)c3cncc(Br)c3)CC2)c1	none
COc1ccccc1NC(=O)/C=C1\NC(=O)CS1	none
COc1ccc(CCNC(=S)NCc2ccc(Cl)c(Cl)c2)cc1OC	T cruzi inh 60
CC(C)(C)c1ccccc1OCCN1CCCC1	T cruzi inh 60
COc1ccc(OC)c(CN2CCN(C(=O)CCNC(=O)c3ccc(Br)cc3)CC2)c1	T cruzi inh 60 (no result: p-CIP stab down)
CCc1ccc(C(=O)COC(=O)c2nn(C)c(=O)c3ccccc23)cc1	none
Cc1cc(N/N=C/c2ccc(O)cc2O)nc(-c2ccccc2O)n1	T cruzi inh 60, AI-2 QS modul inconclusive (no result: UBC13 polyUb)
O=C(N/N=C/c1cc([N+](=O)[O-])ccc1O)c1ccncc1	AI-2 QS modul -91
Oc1ccc2ccccc2c1N=Nc1ccccc1F	none
O=C(NCC(c1cccs1)N1CCOCC1)C1CCN(S(=O)(=O)c2ccccc2C(F)(F)F)CC1 (stereo unspecified)	none
O=C(O)c1ccc(N/N=C/c2ccc(F)c(F)c2)cc1	AI-2 QS modul -94
COc1ccc(CN(C)C2CCN(C)CC2)cc1OC	none (no result: AI-2 QS modul)
O=C(/C=C/c1ccccc1)N1CCN(c2ccc([N+](=O)[O-])c(N3CCOCC3)c2)CC1	none
O=c1c2cc(Br)ccc2nc(-c2ccc(Cl)cc2)n1O	none (no result: UBC13 polyUb)
CC(=O)NC1C(=O)N(CCN2CCOCC2)c2ccc(Cl)cc21 (stereo unspecified)	none (no result: UBC13 polyUb, PP1 counter)
CCCCN(CC)CCNC(=O)c1cc2c(-c3ccc(Cl)cc3)nn(C)c2s1	T cruzi inh 57
CCOC(=O)c1c(-c2cccs2)csc1NC(=O)c1ccncc1	T cruzi inh 55
CCOC(=O)N1CCC(N2CCCC(C(=O)c3cc(F)ccc3OC)C2)CC1 (stereo unspecified)	T cruzi inh 59
Cc1cc(N/N=C/c2ccc(O)cc2O)nc(-n2nc(C)cc2C)n1	T cruzi inh 60, PP1 counter 16 (no result: UBC13 polyUb)
Cc1cccc(NC(=S)NCc2ccccc2)c1C	none
Cc1cc(Nc2ccc(Cl)cc2)nc(N)n1	none
O=C(NCCc1c[nH]c2ccccc12)c1ccco1	none
CCC(Sc1nc2ccccc2c2nc3ccccc3n12)C(=O)NCc1ccco1 (stereo unspecified)	none
CCCCN(CCCC)CCNC(=O)CSCc1ccc(C)cc1	none
CN(C)CCCN(C(=O)c1ccc(S(=O)(=O)N2CCOCC2)cc1)c1nc2ccc(F)cc2s1	T cruzi inh 65
Cc1c(C)n(CCCN(C)C)c2ncnc(NCc3ccccc3)c12	T cruzi inh 55
Clc1ccc(-c2c[n+](Cc3ccc(Cl)cc3Cl)c3n2CCCCC3)cc1	none
CCN(CC)Cc1c(C(=O)N/N=C/c2ccc(OCc3ccccc3C)cc2)nnn1-c1nonc1N	PP1 counter 16.4
N#Cc1c(-c2cccs2)cc(-c2ccccn2)nc1N	PP1 counter 16
CCN1C=C(C(=O)OC)C(c2cccc(OC)c2OC)C(C(=O)OC)=C1	none
CCc1ccc(OCCNC(=O)c2ccccc2SCc2ccc(F)cc2)cc1	T cruzi inh 57
CCCCN(C)S(=O)(=O)c1ccc(C(=O)N(CCN(C)C)c2nc3ccc(C)cc3s2)cc1	T cruzi inh 65
CCC1CCCCN1C(=O)COc1ccc(N(C)S(=O)(=O)c2ccc(C)cc2)cc1 (stereo unspecified)	none
CCN1CCN(C(=O)c2cc3cc(F)ccc3[nH]2)CC1	none
COc1ccc(/C=C2\SC(=N)N(c3nccs3)C2=O)cc1OC	T cruzi inh 57.8
Cc1cccc(CN2CCC(C(=O)Nc3cccc(-c4cccc(F)c4)c3)CC2)n1	none
COc1ccc(S(=O)(=O)NCCSCc2ccco2)cc1Cl	none
